Assay results reported in ChEMBL document CHEMBL4699476, “Structure-based drug optimization and biological evaluation of tetrahydroquinolin derivatives as selective and potent CBP bromodomain inhibitors” (Bioorg Med Chem Lett, 2020).

Experiments:
[1] = target: T1, CREB-binding protein (Homo sapiens, UniProt Q92793); experiment: Inhibition of CBP BRD (unknown origin) by TR-FRET assay
Target sequence in this assay (Q92793 whole entry): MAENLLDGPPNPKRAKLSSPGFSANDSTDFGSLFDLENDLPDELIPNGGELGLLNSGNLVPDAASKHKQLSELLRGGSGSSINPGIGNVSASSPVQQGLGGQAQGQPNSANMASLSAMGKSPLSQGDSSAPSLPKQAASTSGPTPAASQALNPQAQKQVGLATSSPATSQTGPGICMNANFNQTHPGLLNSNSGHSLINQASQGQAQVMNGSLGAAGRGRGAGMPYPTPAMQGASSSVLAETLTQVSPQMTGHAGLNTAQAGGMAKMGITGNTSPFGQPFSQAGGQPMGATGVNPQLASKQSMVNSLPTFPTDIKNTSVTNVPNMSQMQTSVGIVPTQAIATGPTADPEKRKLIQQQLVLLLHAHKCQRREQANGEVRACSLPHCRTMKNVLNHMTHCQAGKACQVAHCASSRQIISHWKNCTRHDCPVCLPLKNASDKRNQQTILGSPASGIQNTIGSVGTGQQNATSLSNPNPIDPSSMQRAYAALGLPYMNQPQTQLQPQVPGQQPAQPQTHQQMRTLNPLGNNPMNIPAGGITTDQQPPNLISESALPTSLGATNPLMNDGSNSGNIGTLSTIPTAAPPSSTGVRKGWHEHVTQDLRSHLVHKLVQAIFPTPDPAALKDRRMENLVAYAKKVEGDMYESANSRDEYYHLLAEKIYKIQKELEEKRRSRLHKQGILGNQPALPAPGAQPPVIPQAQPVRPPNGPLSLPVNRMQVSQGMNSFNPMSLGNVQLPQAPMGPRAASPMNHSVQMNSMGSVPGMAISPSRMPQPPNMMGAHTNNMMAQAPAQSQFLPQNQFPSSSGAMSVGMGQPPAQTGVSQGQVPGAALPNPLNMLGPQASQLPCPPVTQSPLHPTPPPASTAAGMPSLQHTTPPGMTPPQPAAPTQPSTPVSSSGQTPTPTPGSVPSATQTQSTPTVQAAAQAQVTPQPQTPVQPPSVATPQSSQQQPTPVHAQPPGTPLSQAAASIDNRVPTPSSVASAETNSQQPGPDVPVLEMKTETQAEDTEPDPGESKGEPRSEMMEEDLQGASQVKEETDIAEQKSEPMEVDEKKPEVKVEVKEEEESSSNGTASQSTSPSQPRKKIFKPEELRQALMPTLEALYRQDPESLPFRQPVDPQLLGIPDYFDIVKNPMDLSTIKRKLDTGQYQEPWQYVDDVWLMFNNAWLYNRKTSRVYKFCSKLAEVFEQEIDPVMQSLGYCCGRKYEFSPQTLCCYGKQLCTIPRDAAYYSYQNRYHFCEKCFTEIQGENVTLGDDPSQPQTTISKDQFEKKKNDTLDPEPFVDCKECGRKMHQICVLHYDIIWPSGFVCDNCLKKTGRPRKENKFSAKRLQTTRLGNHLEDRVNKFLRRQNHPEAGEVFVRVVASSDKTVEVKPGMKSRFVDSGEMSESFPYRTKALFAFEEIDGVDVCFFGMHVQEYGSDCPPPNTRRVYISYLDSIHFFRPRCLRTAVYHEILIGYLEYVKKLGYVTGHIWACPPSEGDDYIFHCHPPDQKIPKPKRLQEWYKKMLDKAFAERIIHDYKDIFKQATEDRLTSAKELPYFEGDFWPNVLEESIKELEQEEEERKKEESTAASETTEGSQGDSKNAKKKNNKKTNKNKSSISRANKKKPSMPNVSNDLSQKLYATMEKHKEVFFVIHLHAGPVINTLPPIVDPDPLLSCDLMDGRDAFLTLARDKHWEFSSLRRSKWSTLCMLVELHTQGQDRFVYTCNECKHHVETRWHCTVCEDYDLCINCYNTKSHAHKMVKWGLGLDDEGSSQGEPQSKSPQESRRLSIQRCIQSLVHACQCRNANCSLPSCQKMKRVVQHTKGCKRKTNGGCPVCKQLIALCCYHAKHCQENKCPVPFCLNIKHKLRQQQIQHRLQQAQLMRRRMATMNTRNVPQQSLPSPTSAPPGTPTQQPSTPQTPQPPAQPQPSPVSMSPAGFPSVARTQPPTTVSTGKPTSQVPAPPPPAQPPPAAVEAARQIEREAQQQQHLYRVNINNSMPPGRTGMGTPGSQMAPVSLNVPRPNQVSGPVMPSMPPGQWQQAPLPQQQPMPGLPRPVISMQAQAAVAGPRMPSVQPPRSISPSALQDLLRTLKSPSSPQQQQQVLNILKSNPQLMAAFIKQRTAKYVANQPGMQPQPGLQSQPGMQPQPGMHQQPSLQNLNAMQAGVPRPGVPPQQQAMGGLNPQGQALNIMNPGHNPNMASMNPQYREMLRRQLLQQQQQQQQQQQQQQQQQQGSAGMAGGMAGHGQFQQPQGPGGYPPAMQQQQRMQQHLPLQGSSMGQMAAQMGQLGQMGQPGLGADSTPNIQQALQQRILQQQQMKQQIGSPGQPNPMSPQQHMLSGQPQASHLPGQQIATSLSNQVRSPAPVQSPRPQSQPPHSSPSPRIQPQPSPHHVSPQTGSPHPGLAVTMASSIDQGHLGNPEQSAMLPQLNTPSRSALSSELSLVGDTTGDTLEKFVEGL

[2] = test system: MV4-11; experiment: Antiproliferative activity against human MV4-11 cells at 6.25 uM incubated for 6 days relative to control; assay type: functional; conditions: MV4-11, 144 h, time 6 day
Procedure, shortened: (§1)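 MV4-11 AML cells exposed to test agent at 6.25 or 1.56 µM for 6 days; viability read as percent growth inhibition versus control; inhibition rates are means of at least two determinations.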

[3] = test system: MV4-11; experiment: Antiproliferative activity against human MV4-11 cells incubated for 6 days relative to control; assay type: functional, cell-based; conditions: MV4-11, 144 h
Procedure, shortened: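 MV4-11 cells treated for 6 days; IC50 derived for agents giving over 50% growth inhibition at 1.56 µM; values reported with ± error.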

[4] = test system: MV4-11; experiment: Antiproliferative activity against human MV4-11 cells at 1.56 uM incubated for 6 days relative to control; assay type: functional; conditions: MV4-11, 144 h, time 6 day; procedure, shortened: as §1
[5] = target: T1, CREB-binding protein; experiment: Inhibition of GST-tagged CBP BRD (unknown origin) incubated for 30 mins by HTRF assay
Target sequence in this assay (Q92793 whole entry): as above

[6] = target: T2, Bromodomain-containing protein 4 (Homo sapiens, UniProt O60885); experiment: Inhibition of BRD4 BD1 (unknown origin) by ALPHAScreen assay
[7] = target: T2, Bromodomain-containing protein 4; experiment: Inhibition of BRD4 BD2 (unknown origin) by ALPHAScreen assay
[8] = target: T1, CREB-binding protein; experiment: Inhibition of CBP in human MV4-11 cells assessed as decrease in c-myc protein expression incubated for 12 hrs by Western blot analysis; assay type: cell-based; conditions: dose microM 0.25-2, time 12.0 hrs
Procedure, shortened: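 MV4-11 cells treated at 0, 0.25, 0.5, 1 and 2 µM for 12 h; c-Myc protein level assessed by Western blot.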
Target sequence in this assay (Q92793 2-2442 limits assumed): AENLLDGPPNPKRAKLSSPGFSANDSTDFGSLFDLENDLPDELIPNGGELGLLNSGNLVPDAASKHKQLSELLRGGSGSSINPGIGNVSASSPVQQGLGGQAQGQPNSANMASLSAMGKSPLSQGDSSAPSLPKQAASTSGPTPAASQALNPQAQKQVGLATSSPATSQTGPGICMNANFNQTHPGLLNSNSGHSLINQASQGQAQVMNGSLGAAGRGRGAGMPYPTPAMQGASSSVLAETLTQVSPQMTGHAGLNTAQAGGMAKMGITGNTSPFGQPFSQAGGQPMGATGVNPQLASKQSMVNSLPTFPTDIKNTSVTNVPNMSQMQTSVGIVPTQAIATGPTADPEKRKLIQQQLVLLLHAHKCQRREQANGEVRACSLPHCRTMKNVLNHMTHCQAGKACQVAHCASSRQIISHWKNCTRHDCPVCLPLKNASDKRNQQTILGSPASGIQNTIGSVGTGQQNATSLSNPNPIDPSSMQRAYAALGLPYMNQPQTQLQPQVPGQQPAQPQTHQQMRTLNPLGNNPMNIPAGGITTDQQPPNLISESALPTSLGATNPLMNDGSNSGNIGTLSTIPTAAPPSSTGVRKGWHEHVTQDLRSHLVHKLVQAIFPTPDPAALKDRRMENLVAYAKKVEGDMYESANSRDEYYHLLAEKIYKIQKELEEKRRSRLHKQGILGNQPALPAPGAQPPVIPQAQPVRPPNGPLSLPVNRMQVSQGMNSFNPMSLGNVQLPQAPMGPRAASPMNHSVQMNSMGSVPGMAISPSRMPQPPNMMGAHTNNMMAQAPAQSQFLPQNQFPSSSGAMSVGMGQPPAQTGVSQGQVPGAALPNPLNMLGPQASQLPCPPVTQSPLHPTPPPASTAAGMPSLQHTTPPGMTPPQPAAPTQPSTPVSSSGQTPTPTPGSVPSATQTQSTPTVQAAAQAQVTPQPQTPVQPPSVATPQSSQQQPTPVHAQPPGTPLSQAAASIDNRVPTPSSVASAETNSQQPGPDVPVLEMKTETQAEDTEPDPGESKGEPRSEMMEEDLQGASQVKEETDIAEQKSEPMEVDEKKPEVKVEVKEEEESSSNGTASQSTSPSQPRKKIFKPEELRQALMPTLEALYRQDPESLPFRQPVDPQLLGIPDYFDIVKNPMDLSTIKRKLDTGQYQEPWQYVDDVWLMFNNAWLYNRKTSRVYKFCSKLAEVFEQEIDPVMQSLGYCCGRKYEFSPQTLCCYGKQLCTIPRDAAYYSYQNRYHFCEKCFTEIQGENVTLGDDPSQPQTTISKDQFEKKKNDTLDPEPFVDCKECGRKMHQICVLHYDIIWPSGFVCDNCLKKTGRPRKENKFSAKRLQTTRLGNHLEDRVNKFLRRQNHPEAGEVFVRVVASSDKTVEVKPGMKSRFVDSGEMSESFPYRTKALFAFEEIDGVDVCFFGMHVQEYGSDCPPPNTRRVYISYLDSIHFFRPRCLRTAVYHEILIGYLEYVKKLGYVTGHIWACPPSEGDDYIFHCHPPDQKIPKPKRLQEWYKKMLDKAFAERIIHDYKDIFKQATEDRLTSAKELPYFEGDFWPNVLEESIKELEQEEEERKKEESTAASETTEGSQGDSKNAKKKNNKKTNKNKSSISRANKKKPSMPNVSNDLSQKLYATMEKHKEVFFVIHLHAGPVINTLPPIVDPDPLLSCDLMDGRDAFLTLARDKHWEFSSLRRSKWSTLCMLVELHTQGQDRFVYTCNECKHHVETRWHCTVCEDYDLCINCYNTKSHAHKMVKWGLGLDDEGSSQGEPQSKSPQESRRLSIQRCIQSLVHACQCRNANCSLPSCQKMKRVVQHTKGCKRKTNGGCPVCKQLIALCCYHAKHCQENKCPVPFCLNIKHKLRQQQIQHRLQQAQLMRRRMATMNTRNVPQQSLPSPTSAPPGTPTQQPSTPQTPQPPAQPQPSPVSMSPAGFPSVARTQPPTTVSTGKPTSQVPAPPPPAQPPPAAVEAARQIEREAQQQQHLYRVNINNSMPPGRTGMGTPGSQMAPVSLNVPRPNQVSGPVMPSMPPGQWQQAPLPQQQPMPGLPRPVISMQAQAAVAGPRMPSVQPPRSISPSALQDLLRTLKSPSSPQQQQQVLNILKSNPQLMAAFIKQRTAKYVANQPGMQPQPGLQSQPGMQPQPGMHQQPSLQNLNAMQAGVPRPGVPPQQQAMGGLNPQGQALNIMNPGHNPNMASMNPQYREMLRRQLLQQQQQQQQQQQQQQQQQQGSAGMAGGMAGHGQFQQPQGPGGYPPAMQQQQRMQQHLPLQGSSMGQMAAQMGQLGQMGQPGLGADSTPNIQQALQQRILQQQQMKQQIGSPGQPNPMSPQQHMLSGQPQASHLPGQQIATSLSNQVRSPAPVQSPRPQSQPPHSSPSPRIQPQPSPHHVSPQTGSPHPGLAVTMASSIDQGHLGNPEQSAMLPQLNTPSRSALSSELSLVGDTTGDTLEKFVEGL

[9] = species on record: Homo sapiens; experiment: Selectivity index, ratio of IC50 for BR4 BD2 (unknown origin) to IC50 for CBP BRD (unknown origin)
[10] = species on record: Homo sapiens; experiment: Selectivity index, ratio of IC50 for BR4 BD1 (unknown origin) to IC50 for CBP BRD (unknown origin)
[11] = target: T1, CREB-binding protein; experiment: Binding affinity to CBP BRD (unknown origin) by microscale thermophoresis assay
Target sequence in this assay (Q92793 whole entry): as the sequence (Q92793 whole entry) above

In the case of CNC(=O)N1CCCc2ccc(NC(=O)c3ccc(-c4cccnc4)cc3)cc21, the IC50 [1] is reported as 53.7 nM, the inhibition at 6.25 µM [2] is reported as 92.1% and the IC50 [3] is reported as 1160 nM. The inhibition at 1.56 µM [4] was 62.5%.

Compound CNC(=O)N1CCCc2ccc(NC(=O)c3cccc(-c4cc[nH]n4)c3)cc21 has an IC50 [1] of 92.9 nM, an inhibition at 6.25 µM [2] of 89.7% and an inhibition at 1.56 µM [4] of 27.3%.

Work on CNC(=O)N1CCCc2ccc(NC(=O)c3ccc(-c4ccn(S(C)(=O)=O)n4)cc3)cc21 yielded an IC50 [1] of 74.4 nM, an inhibition at 6.25 µM [2] of 57.2% and an inhibition at 1.56 µM [4] of 8.81%.

In the case of CNC(=O)N1CCCc2ccc(NC(=O)c3ccc(-c4cnn(C)c4)cc3)cc21, the IC50 [1] is reported as 37.4 nM, the inhibition at 6.25 µM [2] is reported as 94.4% and the IC50 [3] is reported as 730 nM. It also gave an inhibition at 1.56 µM [4] of 77.3%.

In the case of CNC(=O)N1CCCc2ccc(NC(=O)c3ccccc3-c3ccccc3)cc21, the IC50 [5] is reported as 213 nM, the inhibition at 6.25 µM [2] is reported as 1.39% and the inhibition at 1.56 µM [4] is reported as 2.83%.

Work on CNC(=O)N1CCCc2ccc(NC(=O)c3cccc(-c4cnn(S(C)(=O)=O)c4)c3)cc21 yielded an IC50 [1] of 286 nM, an inhibition at 6.25 µM [2] of 18% and an inhibition at 1.56 µM [4] of 1.6%.

Compound CNC(=O)N1CCCc2ccc(NC(=O)c3ccc(-c4ccncc4)cc3)cc21 has an IC50 [1] of 89.2 nM, an inhibition at 6.25 µM [2] of 88.7% and an inhibition at 1.56 µM [4] of 37.6%.

Work on CNC(=O)N1CCCc2ccc(NC(=O)c3ccc(-c4ccn(C)n4)cc3)cc21 yielded an IC50 [1] of 40.2 nM, an inhibition at 6.25 µM [2] of 97% and an IC50 [3] of 830 nM. For the same compound, the inhibition at 1.56 µM [4] was 72.2%.

Compound CNC(=O)N1CCCc2ccc(NC(=O)c3ccc(-c4ccn(C(C)=O)n4)cc3)cc21 has an IC50 [1] of 52.3 nM, an inhibition at 6.25 µM [2] of 91.3% and an inhibition at 1.56 µM [4] of 35.8%.

With CNC(=O)N1CCCc2ccc(NC(=O)c3cccc(-c4ccccc4)c3)cc21 the IC50 [5] was 8410 nM, the inhibition at 6.25 µM [2] was 60.4% and the inhibition at 1.56 µM [4] was 10.7%.

Work on CNC(=O)N1CCCc2ccc(NC(=O)c3cccc(-c4ccn(S(C)(=O)=O)n4)c3)cc21 yielded an IC50 [1] of 103 nM, an inhibition at 6.25 µM [2] of 37% and an inhibition at 1.56 µM [4] of 4.03%.

CNC(=O)N1CCCc2ccc(NC(=O)c3cccc(-c4ccn(C)n4)c3)cc21 showed an IC50 [1] of 45.7 nM, an inhibition at 6.25 µM [2] of 99.5% and an IC50 [3] of 980 nM. For the same compound, the inhibition at 1.56 µM [4] was 70.5%.

With CNC(=O)N1CCCc2ccc(NC(=O)c3cccc(-c4cnn(C(C)=O)c4)c3)cc21 the IC50 [1] was 76.5 nM, the inhibition at 6.25 µM [2] was 82% and the inhibition at 1.56 µM [4] was 33.5%.

Work on CNC(=O)N1CCCc2ccc(NC(=O)c3ccc(-c4cnn(S(C)(=O)=O)c4)cc3)cc21 yielded an IC50 [1] of 93.1 nM, an inhibition at 6.25 µM [2] of 40.2% and an inhibition at 1.56 µM [4] of 4.5%.

Compound CNC(=O)N1CCCc2ccc(NC(=O)c3ccc(-c4cnn(C(C)=O)c4)cc3)cc21 has an IC50 [1] of 85.2 nM, an inhibition at 6.25 µM [2] of 83.8% and an inhibition at 1.56 µM [4] of 23.9%.

Work on CNC(=O)N1CCCc2ccc(NC(=O)c3cccc(-c4cn[nH]c4)c3)cc21 yielded an IC50 [1] of 91.3 nM, an inhibition at 6.25 µM [2] of 77.7% and an inhibition at 1.56 µM [4] of 27.9%.

Work on CNC(=O)N1CCCc2ccc(NC(=O)c3ccc(-c4cn[nH]c4)cc3)cc21 yielded an IC50 [1] of 47.7 nM, an inhibition at 6.25 µM [2] of 98.3% and an IC50 [3] of 870 nM. For the same compound, the inhibition at 1.56 µM [4] was 73.5%.

With C[C@@H]1CC(=O)Nc2cccc(-c3ccc4c(c3)c(-c3cnn(C)c3)nn4C)c2N1 the IC50 [6] was 12000 nM and the IC50 [7] was 18800 nM.

Compound COC(=O)N1CCCc2ccc(NC(=O)C3CC=CCC3C(=O)O)cc21 (centres undefined) has an IC50 [5] of 2300 nM.

With CNC(=O)N1CCCc2ccc(NC(=O)c3ccc(-c4ccccn4)cc3)cc21 the IC50 [1] was 102 nM, the inhibition at 6.25 µM [2] was 79.2% and the inhibition at 1.56 µM [4] was 31.9%.

CNC(=O)N1CCCc2ccc(NC(=O)c3cccc(-c4ccncc4)c3)cc21 gave an IC50 [1] of 63.3 nM and an IC50 [5] of 63.3 nM.

Work on CNC(=O)N1CCCc2ccc(NC(=O)c3ccc(-c4ccccc4)cc3)cc21 yielded an IC50 [1] of 195 nM, an inhibition at 6.25 µM [2] of 74.3% and an inhibition at 1.56 µM [4] of 19.6%.

CNC(=O)N1CCCc2ccc(NC(=O)c3cccc(-c4cnn(C)c4)c3)cc21 was tested, and the IC50 [1] was 55.4 nM, the inhibition at 6.25 µM [2] was 93.5% and the IC50 [3] was 1040 nM. For the same compound, the inhibition at 1.56 µM [4] was 71.2%.

Compound CNC(=O)N1CCCc2ccc(NC(=O)c3cccc(-c4ccn(C(C)=O)n4)c3)cc21 has an IC50 [1] of 94.6 nM, an inhibition at 6.25 µM [2] of 87.6% and an inhibition at 1.56 µM [4] of 27.6%.

With CNC(=O)N1CCCc2ccc(NC(=O)c3ccc(-c4cc[nH]n4)cc3)cc21 the IC50 [1] was 19.5 nM, the IC50 [6] was 8400 nM and the inhibition at 6.25 µM [2] was 99.1%. For the same compound, the inhibition [8] was “Dose-dependent effect”, the IC50 [3] was 550 nM and the IC50 [7] was 19000 nM. The Ratio IC50 [9] was over 400, the Ratio IC50 [10] was over 400 and the Kd [11] was 25.4 nM. The inhibition at 1.56 µM [4] was 92.5%.
